36 molecules from ChEMBL document CHEMBL1811767, “Quinoxalin-2(1H)-one derivatives as inhibitors against hepatitis C virus” (J Med Chem, 2011) can be followed below.

Series [1] can be described thus: Cytotoxicity against human Huh7ET cells by CytoTox-one cell proliferation assay. The class given is cell-based. Particulars: Huh-7. In outline:
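Parallel plate of replicon Huh 7 ET cells (5000/well, DMEM without G418), compounds from DMSO stocks diluted in DMEM, 72 h. Viability by tetrazolium-based CytoTox-1 proliferation assay. Mean of four replicates; IC50 = concentration decreasing cell viability by 50%.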

The next series has as its system Hepatitis C virus. Description: Antiviral activity against Hepatitis C virus infected in human Huh7ET cells assessed as inhibition of dicistronic viral RNA replication after 72 hrs by luciferase reporter gene assay. Particulars: Huh-7, 72 h. The class given is functional, organism-based, Hepacivirus hominis. The essentials:
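HCV replicon Huh 7 ET cells seeded 5000/well in DMEM without G418 overnight; compounds dissolved in DMSO, diluted in DMEM, dose-response. After 72 h, replicon-derived luciferase read by Steady-Glo. Mean of four replicates; EC50 = concentration inhibiting HCV RNA replication by 50%.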
For orientation: A reporter such as luciferase makes a cellular process visible.

Series [2] is described as follows: Selectivity index, ratio of IC50 for human Huh7ET cells to EC50 for Hepatitis C virus. Conditions: read-out: Ratio IC50/EC50. Format: toxicity, cell-based, Huh-7. The essentials: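 SI taken as IC50 (CytoTox-1 viability, Huh 7 ET replicon cells, 72 h) divided by EC50 (replicon luciferase, same cells and exposure); each from four-replicate averages.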

As usually defined, the IC50 is the point on the concentration scale where inhibition reaches its midpoint. Low readings indicate greater potency, high ones weaker potency. As a reminder, the EC50 is the midpoint of the concentration-response curve. Take `Cc1ccsc1C(=O)NC(=S)Nc1cc2[nH]c(=O)cnc2cc1N(C)C1CCCCC1`: in series [1], 12.6 µM corresponded to half-maximal inhibition (IC50). For the same molecule, the EC50 in the series with Hepatitis C virus is 3.27 µM. Further, in series [2], the selectivity ratio came to 3.84.

In turn, `CN(c1cc2c(cc1Nc1nc(-c3ccccc3)cs1)NC(=O)CS2)C1CCCCC1` returned an IC50 in series [1] of 13.8 µM. Also, the EC50 in the series on Hepatitis C virus is greater than 20 µM. For the same molecule, the selectivity ratio in series [2] was less than 0.69.

As to `CN(c1cc2ncc(=O)[nH]c2cc1NC(=N)NCc1ccccc1)C1CCCCC1`, in series [1], half-maximal inhibition (IC50) was put at 9.94 µM. For the same molecule, the 50% effective concentration (EC50) with Hepatitis C virus turned out to be 11.4 µM. Moreover, the selectivity ratio in series [2] amounted to 0.87.

In the case of `CN(c1cc2ncc(=O)[nH]c2cc1Nc1nc(-c2ccco2)cs1)C1CCCCC1`, the 50% inhibitory concentration (IC50) in series [1] came out at 11.9 µM. The EC50 in the series with Hepatitis C virus was 12.2 µM. Also, in series [2], the selectivity ratio was found to be 1.

As to `CN(c1cc2ncc(=O)[nH]c2cc1Nc1nc(-c2ccc(Cl)cc2)cs1)C1CCCCC1`, the IC50 in series [1] amounted to 16.7 µM. Moreover, the EC50 in the series with Hepatitis C virus is 5.39 µM. The selectivity ratio in series [2] is 3.1.

In series [1], `CN(c1cc2ncc(=O)[nH]c2cc1NC(=O)Nc1ccccc1)C1CCCCC1` came in with a concentration for half-maximal inhibition (IC50) of 5.52 µM. Further, in the series on Hepatitis C virus, the EC50 is 11.4 µM. In addition, the selectivity ratio in series [2] was determined as 0.5.

Turning to `CN(c1cc2ncc(=O)[nH]c2cc1NC(=S)NC(=O)c1ccc(OC(F)(F)F)cc1)C1CCCCC1`, the IC50 in series [1] is 6.47 µM. The EC50 in the series with Hepatitis C virus was determined as 2.33 µM. For the same molecule, the selectivity ratio in series [2] was 2.78.

On to `CN(c1cc2ncc(=O)[nH]c2cc1Nc1nc(-c2ccc(-c3ccccc3)cc2)cs1)C1CCCCC1`, for which, in series [1], 82 µM corresponded to half-maximal inhibition (IC50). Moreover, the EC50 with Hepatitis C virus is greater than 20 µM. For the same molecule, the selectivity ratio in series [2] is less than 4.1.

In series [1], `CN(c1cc2ncc(=O)[nH]c2cc1N1CC(=O)N(c2ccccc2)C1=S)C1CCCCC1` displayed an IC50 of 2.99 µM. For the same molecule, the EC50 in the series with Hepatitis C virus worked out at 2.21 µM. Further, the selectivity ratio in series [2] came out at 1.4.

In the case of `CC(C)Cc1nc2cc(N(C)C3CCCCC3)c(Nc3nc(-c4ccccc4)cs3)cc2[nH]c1=O`, inhibition in series [1] was half-maximal at 33.3 µM (IC50). In addition, in the series on Hepatitis C virus, the EC50 is 4.19 µM. For the same molecule, the selectivity ratio in series [2] turned out to be 7.9.

As to `CN(c1cc2nc(Cc3ccccc3)c(=O)[nH]c2cc1Nc1nc(-c2ccccc2)cs1)C1CCCCC1`, the concentration for half-maximal inhibition (IC50) in series [1] was found to be 42 µM. Further, the EC50 with Hepatitis C virus is greater than 20 µM. Besides, the selectivity ratio in series [2] was less than 2.1.

In the case of `COc1ccc(-c2csc(Nc3cc4[nH]c(=O)cnc4cc3N(C)C3CCCCC3)n2)cc1`, in series [1], the midpoint of inhibition, the IC50, lay at 15 µM. Moreover, in the series with Hepatitis C virus, the concentration for a half-maximal effect (EC50) is greater than 20 µM. Besides, the selectivity ratio in series [2] was less than 0.75.

For `CN(c1cc2ncc(=O)[nH]c2cc1NC(=N)NCc1ccc(OC(F)(F)F)cc1)C1CCCCC1`, the IC50 in series [1] came to 3.7 µM. The EC50 with Hepatitis C virus was 3.97 µM. In series [2], the selectivity ratio turned out to be 0.9.

`CN(c1cc2ncc(=O)[nH]c2cc1NC(=O)Nc1cccc2ccccc12)C1CCCCC1` gave an IC50 in series [1] of 5.33 µM. The EC50 in the series on Hepatitis C virus amounted to 9.84 µM. Besides, in series [2], the selectivity ratio turned out to be 0.5.

`COc1ccc(CNC(=N)Nc2cc3[nH]c(=O)cnc3cc2N(C)C2CCCCC2)cc1`: the IC50 in series [1] was determined as 19.5 µM. The EC50 in the series with Hepatitis C virus was greater than 20 µM. Besides, in series [2], the selectivity ratio was less than 0.98.

As for `CN(c1cc2c(cc1Nc1nc(-c3ccccc3)cs1)[nH]c(=O)c1cccn12)C1CCCCC1`, the IC50 in series [1] turned out to be 18 µM. Moreover, in the series with Hepatitis C virus, the EC50 was 1.82 µM. In series [2], the selectivity ratio came out at 9.9.

In turn, `CN(c1cc2ncc(=O)[nH]c2cc1NC(=S)Nc1ccccc1)C1CCCCC1` registered an IC50 in series [1] of 49.6 µM. Besides, the EC50 in the series on Hepatitis C virus is greater than 20 µM. Moreover, the selectivity ratio in series [2] is less than 2.8.

`CN(c1cc2ncc(=O)[nH]c2cc1Nc1nc(-c2ccc(F)cc2)cs1)C1CCCCC1` registered an IC50 in series [1] of 9.92 µM. In the series on Hepatitis C virus, the EC50 came to 5.26 µM. Further, the selectivity ratio in series [2] is 1.9.

In series [1], `CN(c1cc2ncc(=O)[nH]c2cc1NC(=N)NCc1ccccn1)C1CCCCC1` displayed an IC50 of 48.6 µM. The EC50 in the series on Hepatitis C virus is greater than 20 µM. Besides, in series [2], the selectivity ratio is less than 2.4.

In turn, `CN(c1ccccc1)c1cc2ncc(=O)[nH]c2cc1Nc1nc(-c2ccccc2)cs1` registered a concentration for half-maximal inhibition (IC50) in series [1] of 15.9 µM. Besides, in the series on Hepatitis C virus, the EC50 came to 4.61 µM. The selectivity ratio in series [2] was 3.4.

Molecule `CN(c1cc2ncc(=O)[nH]c2cc1Nc1nc(-c2ccc3c(c2)OCO3)cs1)C1CCCCC1` came in with an IC50 in series [1] of 61.2 µM. In the series on Hepatitis C virus, the concentration for a half-maximal effect (EC50) is greater than 20 µM. In series [2], the selectivity ratio is less than 3.1.

On to `COc1cc(C(=O)NC(=S)Nc2cc3[nH]c(=O)cnc3cc2N(C)C2CCCCC2)cc(OC)c1OC`, for which, in series [1], half-maximal inhibition (IC50) required 15.9 µM. Besides, the EC50 in the series with Hepatitis C virus was 5.16 µM. Moreover, the selectivity ratio in series [2] came to 3.1.

In series [1], `CN(c1cc2ncc(=O)[nH]c2cc1NC(=S)NC(=O)c1ccco1)C1CCCCC1` displayed an IC50 of 17.3 µM. Besides, in the series with Hepatitis C virus, the EC50 is 1.8 µM. In series [2], the selectivity ratio worked out at 9.6.

Molecule `CN(c1cc2ncc(=O)[nH]c2cc1NC(=S)NC(=O)c1ccccc1)C1CCCCC1` returned an IC50 in series [1] of 11.1 µM. Further, the EC50 in the series on Hepatitis C virus came out at 2.42 µM. In addition, the selectivity ratio in series [2] was 4.57.

In series [1], `CN(c1cc2ncc(=O)[nH]c2cc1NC(=S)NC(=O)c1cccc(C(F)(F)F)c1)C1CCCCC1` had a concentration for half-maximal inhibition (IC50) of 31.5 µM. Besides, the EC50 with Hepatitis C virus was 4.08 µM. For the same molecule, in series [2], the selectivity ratio amounted to 7.5.

Turning to `CN(c1cc2ncc(=O)[nH]c2cc1NC(=N)NCc1cccc(C(F)(F)F)c1)C1CCCCC1`, the IC50 in series [1] amounted to 54 µM. The EC50 in the series with Hepatitis C virus is greater than 20 µM. For the same molecule, the selectivity ratio in series [2] was less than 2.7.

The molecule `CN(c1cc2ncc(=O)[nH]c2cc1NC(=S)Nc1ccc(F)cc1)C1CCCCC1` came in with a 50% inhibitory concentration (IC50) in series [1] of 64.3 µM. For the same molecule, the half-maximal effective concentration (EC50) in the series with Hepatitis C virus is greater than 20 µM. Besides, the selectivity ratio in series [2] was less than 3.2.

Take `CN(c1cc2ncc(=O)[nH]c2cc1Nc1nc(-c2cccc3ccccc23)cs1)C1CCCCC1`: in series [1], the IC50 worked out at 57.4 µM. Further, the EC50 in the series on Hepatitis C virus came to 6.8 µM. In series [2], the selectivity ratio turned out to be 8.4.

`CN(c1cc2ncc(=O)[nH]c2cc1NC(=N)NCc1ccc(F)cc1)C1CCCCC1` showed an IC50 in series [1] of 10.2 µM. Besides, in the series with Hepatitis C virus, the EC50 was determined as 12.8 µM. For the same molecule, the selectivity ratio in series [2] worked out at 0.8.

In turn, `CN(c1cc2ncc(=O)[nH]c2cc1NC(=N)NCc1ccc(Cl)cc1)C1CCCCC1` had an IC50 in series [1] of 4.4 µM. Also, in the series with Hepatitis C virus, the EC50 amounted to 3.94 µM. The selectivity ratio in series [2] is 1.12.

`CN(c1cc2ncc(=O)[nH]c2cc1NC(=S)Nc1cccc2ccccc12)C1CCCCC1` displayed an IC50 in series [1] of 43.6 µM. Also, the EC50 in the series on Hepatitis C virus is greater than 20 µM. Besides, the selectivity ratio in series [2] is less than 2.2.

Consider `Cc1nc2cc(N(C)C3CCCCC3)c(Nc3nc(-c4ccccc4)cs3)cc2[nH]c1=O`, for which the IC50 in series [1] is 12.3 µM. The EC50 in the series with Hepatitis C virus amounted to 3.91 µM. Besides, the selectivity ratio in series [2] worked out at 3.15.

For `CN(c1cc2ncc(=O)[nH]c2cc1Nc1nc(-c2cccs2)cs1)C1CCCCC1`, the IC50 in series [1] was 71.3 µM. Further, in the series with Hepatitis C virus, the concentration giving a half-maximal response (EC50) is greater than 20 µM. Further, in series [2], the selectivity ratio was less than 3.6.

In turn, `CN(c1cc2ncc(=O)[nH]c2cc1NC(=S)NC(=O)c1ccc(F)cc1)C1CCCCC1` came in with an IC50 in series [1] of 11.4 µM. Moreover, the EC50 in the series with Hepatitis C virus is 2.97 µM. In series [2], the selectivity ratio came to 3.8.

In turn, `CN(c1cc2ncc(=O)[nH]c2cc1Nc1nc2c(s1)Cc1ccccc1-2)C1CCCCC1` yielded an IC50 in series [1] of 10.9 µM. Further, in the series with Hepatitis C virus, the EC50 was determined as 4.57 µM. The selectivity ratio in series [2] came out at 2.39.

On to `CN(c1cc2ncc(=O)[nH]c2cc1NC(=S)Nc1cccc(C(F)(F)F)c1)C1CCCCC1`, for which half-maximal inhibition in series [1] (IC50) required 78.4 µM. Moreover, the EC50 in the series with Hepatitis C virus was greater than 20 µM. Further, the selectivity ratio in series [2] is less than 3.9.
